Test results: ChEMBL document CHEMBL1255451, “Genetic basis of multidrug resistance in Acinetobacter clinical isolates in Taiwan” (2010)
Converted amounts (≈) assume the structure as drawn. The source made the active and inactive calls. The rule behind the calls is not given here.

What was measured:
Format in all cases: functional
Acinetobacter baumannii [1] = experiment: Antimicrobial activity against Acinetobacter baumannii ATCC 15151 harboring ISAba1-blaOXA-66 gene by Etest
Acinetobacter baumannii [2] = experiment: Antimicrobial activity against Acinetobacter baumannii ATCC 15151 harboring ISAba1-blaOXA-23 gene by Etest
Acinetobacter baumannii [3] = experiment: Antimicrobial activity against Acinetobacter baumannii 6AB15 harboring ISAba1-blaOXA-23 and blaOXA-66 gene by Etest
Acinetobacter baumannii [4] = experiment: Antimicrobial activity against Acinetobacter baumannii ATCC 15151 harboring plasmid AT801 by Etest
Acinetobacter baumannii [5] = experiment: Antimicrobial activity against Acinetobacter baumannii 6AB11 harboring ISAba1-blaOXA-66 gene by Etest
Acinetobacter baumannii [6] = experiment: Antimicrobial activity against Acinetobacter baumannii ATCC 15151 by Etest
Acinetobacter sp. = experiment: Antimicrobial activity against Acinetobacter sp. harboring aacA4 gene assessed as percent resistant isolates
How it was run: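 Isolates: 75 nonduplicated Acinetobacter clinical isolates collected at one Taipei hospital in 2006 and identified with API 20NE. Susceptibility was tested on the Vitek 2 automated system using the AST-GN09 Gram-negative card.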

Compound	Activity (Acinetobacter baumannii [1])	Activity (Acinetobacter baumannii [2])	MIC (Acinetobacter baumannii [1]) [µg/mL]	MIC (Acinetobacter baumannii [3]) [µg/mL]	MIC (Acinetobacter baumannii [4]) [µg/mL]	MIC (Acinetobacter baumannii [5]) [µg/mL]	MIC (Acinetobacter baumannii [6]) [µg/mL]	MIC (Acinetobacter baumannii [2]) [µg/mL]	Activity (Acinetobacter sp.) [%]
C[C@H]1COc2c(N3CCN(C)CC3)c(F)cc3c(=O)c(C(=O)O)cn1c23	Active	Active							
NCC[C@H](O)C(=O)N[C@@H]1C[C@H](N)[C@@H](O[C@H]2O[C@H](CN)[C@@H](O)[C@H](O)[C@H]2O)[C@H](O)[C@H]1O[C@H]1O[C@H](CO)[C@@H](O)[C@H](N)[C@H]1O	Active	Active							
O=C(O)c1cn(C2CC2)c2cc(N3CCNCC3)c(F)cc2c1=O	Active	Active							
CC1(C)S[C@@H]2[C@H](NC(=O)[C@H](N)c3ccccc3)C(=O)N2[C@H]1C(=O)O [AMPICILLIN]			≥ 32	≥ 32	32 (≈ 91.6 µM)	≥ 32	16 (≈ 45.8 µM)	≥ 32	
CO/N=C(\C(=O)N[C@@H]1C(=O)N2C(C(=O)[O-])=C(C[N+]3(C)CCCC3)CS[C@H]12)c1csc(N)n1 [CEFEPIME]			4 (≈ 8.32 µM)	≥ 64	4 (≈ 8.32 µM)	≥ 64	4 (≈ 8.32 µM)	≥ 64	
CC(C)(O/N=C(\C(=O)N[C@@H]1C(=O)N2C(C(=O)[O-])=C(C[n+]3ccccc3)CS[C@H]12)c1csc(N)n1)C(=O)O [CEFTAZIDIME]			4 (≈ 7.32 µM)	≥ 64	4 (≈ 7.32 µM)	≥ 64	4 (≈ 7.32 µM)	8 (≈ 14.6 µM)	
C[C@@H](O)[C@H]1C(=O)N2C(C(=O)O)=C(SCCNC=N)C[C@H]12 [IMIPENEM ANHYDROUS]			≥ 32	≥ 32	0.25 (≈ 0.835 µM)	≥ 32	0.25 (≈ 0.835 µM)	≥ 16	
C[C@@H](O)[C@H]1C(=O)N2C(C(=O)O)=C(S[C@@H]3CN[C@H](C(=O)N(C)C)C3)[C@H](C)[C@H]12 [MEROPENEM]			≥ 16	≥ 16	0.25 (≈ 0.652 µM)	16 (≈ 41.7 µM)	0.25 (≈ 0.652 µM)	≥ 16	
CCN1CCN(C(=O)N[C@@H](C(=O)N[C@@H]2C(=O)N3[C@@H]2SC(C)(C)[C@@H]3C(=O)O)c2ccccc2)C(=O)C1=O [PIPERACILLIN]			≥ 128	≥ 128	≥ 128	≥ 128	16 (≈ 30.9 µM)	≥ 128	
NC[C@H]1O[C@H](O[C@H]2[C@H](O)[C@@H](O[C@H]3O[C@H](CO)[C@@H](O)[C@H](N)[C@H]3O)[C@H](N)C[C@@H]2N)[C@H](N)C[C@@H]1O [TOBRAMYCIN]	Active	Active							66
GENTAMICIN	Active	Active							66
